Values after ≈ are worked out from the molar mass of the structure shown. Active and inactive are the calls of the source.
What was measured:
Candida albicans [1] = experiment: Antibiofilm activity against Candida albicans ATCC 10231 assessed as inhibition of biofilm formation; type: functional
Procedure, shortened: (§1)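 C. albicans ATCC 10231 biofilm, tested during formation and as mature (48 h) biofilm; compounds tested up to 128 μg/mL. BMIC50 taken as lowest concentration giving 50% decrease of biofilm relative to untreated growth control; three independent experiments in triplicate, median reported.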

Candida albicans [2] = experiment: Antifungal activity against Candida albicans ATCC 10231; type: functional
Procedure, shortened: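 Planktonic C. albicans ATCC 10231 cells; compounds tested up to 128 μg/mL. MIC50 defined as lowest concentration producing 50% growth inhibition; three independent experiments, each in triplicate, values given as median.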

Candida albicans [3] = experiment: Antibiofilm activity against Candida albicans ATCC 10231 assessed as reduction in mature biofilm; type: functional; procedure, shortened: as §1
[4] = Toxicity in Galleria mellonella larvae assessed as survival at 64 ug/ml measured after 48 hrs relative to control; conditions: at 64 µg/mL
Procedure, shortened: (§2)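 G. mellonella larvae were injected with 20 μL of compound in sterile water containing less than 1% v/v DMSO, into the last left pro-leg. Doses were 32–512 µg/mL. Survival was scored at 24, 48 and 72 h and is given as the mean percentage of three independent experiments.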

[5] = Toxicity in Galleria mellonella larvae assessed as survival at 128 ug/ml measured after 24 hrs relative to control; conditions: at 128 µg/mL; procedure, shortened: as §2
[6] = Metal chelating activity assessed as Cu2+-compound complex formation by UV-visible spectrophotometry
Procedure, shortened: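 UV–Vis spectroscopic titration of the ligand with Cu2+. The stability constant was calculated from the spectra once the 1:1 stoichiometry was known, and is reported as logKstab ±.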

[7] = Metal chelating activity assessed as stoichiometry ratio of 1:1 for Fe3+-compound complex formation by UV-visible spectrophotometry
[8] = Toxicity in Galleria mellonella larvae assessed as survival at 512 ug/ml measured after 48 hrs relative to control; conditions: at 512 µg/mL; procedure, shortened: as §2
[9] = Toxicity in Galleria mellonella larvae assessed as survival at 128 ug/ml measured after 48 hrs relative to control; conditions: at 128 µg/mL; procedure, shortened: as §2
[10] = Metal chelating activity assessed as Fe3+-compound complex formation by UV-visible spectrophotometry
Procedure, shortened: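 Stoichiometry of ligand–Fe3+ complex found by Job's method of continuous variations from UV titration spectra, Job's plot read at 302 nm; stability constant (logKstab) then calculated by UV–Vis spectroscopy for the determined stoichiometry.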

[11] = Toxicity in Galleria mellonella larvae assessed as survival at 256 ug/ml measured after 48 hrs relative to control; conditions: at 256 µg/mL; procedure, shortened: as §2
[12] = Metal chelating activity assessed as stoichiometry ratio of 1:1 for Cu2+-compound complex formation by UV-visible spectrophotometry
[13] = Toxicity in Galleria mellonella larvae assessed as survival at 128 ug/ml measured after 72 hrs relative to control; conditions: at 128 µg/mL; procedure, shortened: as §2
[14] = Toxicity in Galleria mellonella larvae assessed as survival at 32 ug/ml measured after 24 hrs relative to control; conditions: at 32 µg/mL; procedure, shortened: as §2
[15] = Toxicity in Galleria mellonella larvae assessed as survival at 256 ug/ml measured after 72 hrs relative to control; conditions: at 256 µg/mL; procedure, shortened: as §2
Candida albicans [16] = experiment: Antibiofilm activity against Candida albicans ATCC 10231 assessed as inhibition of biofilm formation in presence of Fe3+; type: functional, organism-based; conditions: dose 8-128 µg/ml
Procedure, shortened: (§3)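 C. albicans ATCC 10231 biofilm-formation assay run in culture medium enriched with increasing concentrations of Fe3+ or Cu2+. BMIC50 is the lowest drug concentration giving a 50% decrease of biofilm relative to the untreated growth control. Three independent experiments in triplicate; data reported as percentage of inhibition ± standard deviation.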

[17] = Toxicity in Galleria mellonella larvae assessed as survival at 512 ug/ml measured after 72 hrs relative to control; conditions: at 512 µg/mL; procedure, shortened: as §2
[18] = Toxicity in Galleria mellonella larvae assessed as survival at 32 ug/ml measured after 48 hrs relative to control; conditions: at 32 µg/mL; procedure, shortened: as §2
Candida albicans [19] = experiment: Antibiofilm activity against Candida albicans ATCC 10231 assessed as inhibition of biofilm formation in presence of Cu2+; type: functional, organism-based; conditions: dose 8-128 µg/ml; procedure, shortened: as §3
[20] = Toxicity in Galleria mellonella larvae assessed as survival at 64 ug/ml measured after 24 hrs relative to control; conditions: at 64 µg/mL; procedure, shortened: as §2
[21] = Toxicity in Galleria mellonella larvae assessed as survival at 64 ug/ml measured after 72 hrs relative to control; conditions: at 64 µg/mL; procedure, shortened: as §2
[22] = Toxicity in Galleria mellonella larvae assessed as survival at 256 ug/ml measured after 24 hrs relative to control; conditions: at 256 µg/mL; procedure, shortened: as §2
[23] = Toxicity in Galleria mellonella larvae assessed as survival at 32 ug/ml measured after 72 hrs relative to control; conditions: at 32 µg/mL; procedure, shortened: as §2
[24] = Toxicity in Galleria mellonella larvae assessed as survival at 512 ug/ml measured after 24 hrs relative to control; conditions: at 512 µg/mL; procedure, shortened: as §2

Cc1c(O)c(=O)ccn1CCCCNC(=O)Cc1ccccc1
MBIC50 (Candida albicans [1]): >128 µg/mL
MIC50 (Candida albicans [2]): > 128 µg/mL
MBIC50 (Candida albicans [3]): >128 µg/mL

Cc1c(O)c(=O)ccn1CCCCc1ccccc1.Cl
survival at 48 h [4]: 100%
MBIC50 (Candida albicans [1]): 16 µg/mL
survival at 24 h [5]: 100%
Activity [6]: Active
Activity [7]: Active
MIC50 (Candida albicans [2]): 16 µg/mL
survival at 48 h [8]: 96%
survival at 48 h [9]: 100%
Activity [10]: Active
survival at 48 h [11]: 100%
Activity [12]: Active
survival at 72 h [13]: 100%
survival at 24 h [14]: 100%
survival at 72 h [15]: 100%
inhibition (Candida albicans [16]): Dose-Dependent Effect
survival at 72 h [17]: 86%
survival at 48 h [18]: 100%
inhibition (Candida albicans [19]): Dose-Dependent Effect
survival at 24 h [20]: 100%
survival at 72 h [21]: 100%
survival at 24 h [22]: 100%
MBIC50 (Candida albicans [3]): >128 µg/mL
survival at 72 h [23]: 100%
survival at 24 h [24]: 100%

Cc1c(O)c(=O)ccn1CCCCCCn1ccc(=O)c(O)c1C.Cl.Cl
MBIC50 (Candida albicans [1]): >128 µg/mL
MIC50 (Candida albicans [2]): > 128 µg/mL
MBIC50 (Candida albicans [3]): >128 µg/mL

Cc1c(OCc2ccccc2)c(=O)ccn1CCCCNC(=O)Cc1ccc(CC(C)C)cc1
MBIC50 (Candida albicans [1]): 64 µg/mL
MIC50 (Candida albicans [2]): > 128 µg/mL
MBIC50 (Candida albicans [3]): >128 µg/mL

COc1ccccc1Cn1ccc(=O)c(O)c1C.Cl
MBIC50 (Candida albicans [1]): >128 µg/mL
MIC50 (Candida albicans [2]): > 128 µg/mL
MBIC50 (Candida albicans [3]): >128 µg/mL

Cc1c(OCc2ccccc2)c(=O)ccn1CCCCn1ccc(=O)c(OCc2ccccc2)c1C
MBIC50 (Candida albicans [1]): 128 µg/mL
MIC50 (Candida albicans [2]): > 128 µg/mL
MBIC50 (Candida albicans [3]): >128 µg/mL

Cc1c(O)c(=O)ccn1CCCCn1ccc(=O)c(O)c1C.Cl.Cl
MBIC50 (Candida albicans [1]): >128 µg/mL
MIC50 (Candida albicans [2]): > 128 µg/mL
MBIC50 (Candida albicans [3]): >128 µg/mL

Cc1c(O)c(=O)ccn1CCCCNC(=O)Cc1ccc(CC(C)C)cc1
MBIC50 (Candida albicans [1]): 64 µg/mL
MIC50 (Candida albicans [2]): 8 µg/mL (≈ 21.6 µM)
MBIC50 (Candida albicans [3]): 128 µg/mL

Cc1c(OCc2ccccc2)c(=O)ccn1CCCn1ccnc1
MBIC50 (Candida albicans [1]): >128 µg/mL
MIC50 (Candida albicans [2]): > 128 µg/mL
MBIC50 (Candida albicans [3]): >128 µg/mL

Cc1c(OCc2ccccc2)c(=O)ccn1CCCCCn1ccc(=O)c(OCc2ccccc2)c1C
MBIC50 (Candida albicans [1]): >128 µg/mL
MIC50 (Candida albicans [2]): > 128 µg/mL
MBIC50 (Candida albicans [3]): >128 µg/mL

Cc1c(O)c(=O)ccn1CCCn1ccnc1.Cl
MBIC50 (Candida albicans [1]): >128 µg/mL
MIC50 (Candida albicans [2]): > 128 µg/mL
MBIC50 (Candida albicans [3]): >128 µg/mL

Cc1c(OCc2ccccc2)c(=O)ccn1CCCc1ccccc1
MBIC50 (Candida albicans [1]): >128 µg/mL
MIC50 (Candida albicans [2]): > 128 µg/mL
MBIC50 (Candida albicans [3]): >128 µg/mL
